SUMO HTRF inh – inhibitors of in vitro SUMOylation cascade, primary screen, biochemical, HTRF, uHTS. 0.36% of 290,000 active. inhibition, % at 35 µM. AID 2006, 2009. HTRF SUMOylation assay, SAE1/SAE2 + UBC9; in the data active means inhibition above about 50%, passing the limit was not always enough
Target sequence (P63279 whole entry, looked up): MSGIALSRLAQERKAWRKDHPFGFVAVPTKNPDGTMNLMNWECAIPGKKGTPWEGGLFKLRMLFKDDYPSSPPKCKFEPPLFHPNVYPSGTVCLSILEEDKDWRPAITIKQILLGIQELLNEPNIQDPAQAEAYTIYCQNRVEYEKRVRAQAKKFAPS
core dimer inh – inhibitors of HCV core protein dimerization, primary screen, biochemical, TR-FRET, high-throughput; AID 1899, 2009; TR-FRET GST/Flag-core106 dimerization, 1536-well; inhibition, % at 5 µM; 0.33% of 300,000 active;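 active means inhibition above the mean of all tested compounds plus 3 SD, set per screening campaign, cut at about 45% in these data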
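Assay system: tagged HCV core106 pair (GST and Flag); medium: KF-containing HEPES buffer, pH 7.45, DTT, CHAPS, BSA; also added: Eu donor and XL665 acceptor anti-tag antibodies; dosing: 5 µM single dose; timing: compound-protein-antibody incubation 4 h at 22.5 °C; signal: TR-FRET 671 and 617 nm emission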
PHOSPHO1 block – PubChem AID 1565; Phosphoethanolamine/phosphocholine phosphatase (Homo sapiens), Q8TCT1; recombinant PHOSPHO1, absorbance phosphatase assay; inhibition, % at 13.3 µM; 1.1% of 290,000 active; in the data active means inhibition above about 60%
Target sequence (Q8TCT1 whole entry, looked up): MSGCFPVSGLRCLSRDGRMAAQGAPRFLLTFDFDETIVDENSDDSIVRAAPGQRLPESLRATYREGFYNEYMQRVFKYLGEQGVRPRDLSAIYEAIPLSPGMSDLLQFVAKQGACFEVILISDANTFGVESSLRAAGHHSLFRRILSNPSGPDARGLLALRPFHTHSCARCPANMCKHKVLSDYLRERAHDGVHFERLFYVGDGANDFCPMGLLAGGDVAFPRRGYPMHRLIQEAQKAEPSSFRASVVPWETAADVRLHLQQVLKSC
VIM-2 inh – VIM-2 metallo-beta-lactamase inhibitors, primary screen, biochemical, epi-absorbance readout, Pseudomonas aeruginosa enzyme | purified VIM-2, nitrocefin hydrolysis, epi-absorbance fluorescence | inhibition, % at 5.6 µM | 0.89% of 290,000 active | AID 1527, 2009;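 active means inhibition above the mean of all tested compounds plus 3 SD, cutoff set per screening run, cut at about 7.5% in these data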;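 further: red hydrolysis product quenches plate fluorescence so inhibitors raise well fluorescence; 0% = enzyme with DMSO and 100% = DMSO without enzyme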
NS3 helicase inh – inhibitors of HCV NS3 helicase, primary screen, biochemical, Cy5 molecular beacon fluorescence. inhibition, % at 10.9 µM. 0.56% of 290,000 active. NS3 helicase DNA unwinding. AID 1800, 2009;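 active means inhibition above the mean of all tested compounds plus 3 SD, set per campaign, cut at about 35% in these data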;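 further: 0% = DMSO wells and 100% = thioflavine S control wells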
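test system = hepatitis C virus NS3 helicase domain fragment enzyme | reagent = annealed dual-labelled DNA beacon duplex, ATP-started | times = 1 h at 25 °C | detection = Cy5 fluorescence, 0 and 60 min reads | read-out basis = percent inhibition from t60/t0 fluorescence ratio | control set = DMSO and thioflavine S | replication = one well per compound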
IMP-1 inh-1 – IMP-1 metallo-beta-lactamase inhibitors, primary screen, biochemical, epi-absorbance readout, Pseudomonas aeruginosa enzyme. metallo-beta-lactamase IMP-1 (Pseudomonas aeruginosa). purified IMP-1, nitrocefin hydrolysis, epi-absorbance fluorescence. inhibition, % at 5.6 µM. 0.45% of 290,000 active. AID 1556, 2009;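 active means inhibition above the mean plus 3 SD of all compounds in the same screening run, cut at about 4.5% in these data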;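 further: 0% = IMP-1 with DMSO and 100% = DMSO wells lacking enzyme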
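assay system = purified recombinant IMP-1 metallo-beta-lactamase enzyme | schedule = 15 min preincubation plus 25 min reaction at 25 °C | signal = Epi-absorbance fluorescence, 480 nm excitation, 530 nm emission | read-out basis = percent inhibition from optical density relative to buffer-blank wells | controls = IMP-1 with DMSO as 0%, enzyme-free DMSO as 100%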
IMP-1 inh-2 – IMP-1 metallo-beta-lactamase inhibitors, confirmation, selectivity assay for selective VIM-2 inhibitor project, biochemical, epi-absorbance readout, triplicate. shares compounds with VIM-2 inh. purified IMP-1, nitrocefin hydrolysis, epi-absorbance fluorescence. inhibition, % at 5.6 µM. 1,300 tested, under 10 active; call rule not given here;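 further: 0% = enzyme with vehicle and 100% = vehicle without enzyme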
VIM-2 FRET inh – VIM-2 inhibitors in FRET format, confirmation, artefact control for selective VIM-2 inhibitor project, biochemical, epi-absorbance artifact exclusion. purified VIM-2, CCF2 FRET substrate hydrolysis. shares compounds with VIM-2 inh. 23% of 1,300 active. inhibition, % at 5.6 µM;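 active means inhibition above the mean of all tested compounds plus 3 SD, cut at about 19% in these data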;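 further: 0% = VIM-2 plus DMSO and 100% = no enzyme wells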
TEM-1 inh – TEM-1 serine beta-lactamase inhibitors, counter-screen for VIM-2 inhibitor project, biochemical, epi-absorbance, HTS; shares compounds with VIM-2 inh; Purified TEM-1, nitrocefin hydrolysis, epi-absorbance fluorescence; inhibition, % at 5.6 µM; 3% of 1,300 active; AID 1866, 2009;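 active means inhibition above that campaign's mean inhibition plus 3 SD, cut at about 0.46% in these data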;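 further: 0% = TEM-1 with DMSO and 100% = TEM-1 with 100 µM potassium clavulanate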
Target sequence (P62593 whole entry, looked up): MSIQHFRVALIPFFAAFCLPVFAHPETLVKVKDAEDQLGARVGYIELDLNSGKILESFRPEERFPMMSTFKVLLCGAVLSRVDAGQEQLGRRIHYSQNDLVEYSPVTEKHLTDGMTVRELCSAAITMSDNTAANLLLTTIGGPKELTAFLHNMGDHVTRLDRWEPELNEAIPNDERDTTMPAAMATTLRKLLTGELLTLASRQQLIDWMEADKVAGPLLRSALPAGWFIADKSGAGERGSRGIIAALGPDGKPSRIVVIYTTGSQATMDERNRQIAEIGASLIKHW
VIM-2 inh conf – VIM-2 metallo-beta-lactamase inhibitors, confirmation, biochemical, epi-absorbance, hits shared with IMP-1 screen | shares compounds with VIM-2 inh | purified VIM-2, nitrocefin hydrolysis | inhibition, % at 5.6 µM | 96% of 1,300 active | AID 2187, 2009;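 active means inhibition of the VIM-2 beta-lactamase enzyme above about 11% from the earlier first-round screen, limit read from the data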;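 further: 0% = VIM-2 with DMSO and 100% = buffer wells without enzyme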
Numbers without * were called inactive; · = not tested or not shown. Only some compounds are listed: those with a hit (about 3.1% of all), similar ones and a draw of the others.

SMILES | SUMO HTRF inh | core dimer inh | PHOSPHO1 block | VIM-2 inh | NS3 helicase inh | IMP-1 inh-1 | IMP-1 inh-2 | VIM-2 FRET inh | TEM-1 inh | VIM-2 inh conf
CCCN(CCC)CCCNC(=O)c1cc2c(=O)n(CC)c3ccccc3c2s1 | 16 | -1 | 29 | 14* | -26 | 1 | -2 | -2 | -5 | 21*
CSc1nnc(-c2ccccc2)o1 | 18 | -3 | -2 | -1 | 4 | -2 | · | · | · | ·
COc1cnc(-c2ccccn2)nc1Oc1c(C)cccc1C | 12 | -1 | 12 | 3 | 4 | -3 | · | · | · | ·
Cc1cccc(NC(=O)CSc2nnc(CNC(=O)c3cccs3)o2)c1C | 3 | -4 | -15 | -3 | -7 | -4 | · | · | · | ·
CCCCn1c(-c2nn(C)cc2Cl)n[nH]c1=S | 12 | 0 | 8 | 39* | -1 | -2 | -2 | 66* | -8 | 48*
COc1ccc(CN2C(=O)CNC2=S)cc1 | 15 | -5 | 20 | -2 | 13 | -3 | · | · | · | ·
CCCn1c(=N)c(S(=O)(=O)c2ccccc2)cc2c(=O)n3cccc(C)c3nc21 | 21 | 10 | 26 | 15* | -10 | -1 | -4 | -1 | -7 | 23*
CSc1ccccc1C(=O)NCCOc1cccc(C)c1 | -10 | 1 | 39 | -2 | -1 | -2 | · | · | · | ·
CCOC(=O)N1CCC(NS(=O)(=O)c2ccc(NC(C)=O)c(Cl)c2)CC1 | 14 | 2 | 34 | -1 | -5 | -3 | · | · | · | ·
CCOc1ccc(NC(=O)CSc2ccc(-c3cccnc3)nn2)cc1 | 11 | -4 | 18 | -1 | 5 | -1 | · | · | · | ·
Cc1nnc2c(SC(C)C)nc3ccccc3n12 | 13 | 4 | 9 | 14* | -4 | -4 | -2 | 0 | -5 | 22*
Cn1c(=O)n(C)c2cc(/C=N/N=C3/NC(=O)C(CC(=O)O)S3)ccc21 (stereo unspecified) | 12 | -7 | 24 | 22* | -8 | -4 | -1 | 7 | -4 | 37*
COc1ccc(C2=Nn3c(nnc3-c3ccncc3)SC2)cc1 | 4 | 4 | 29 | 21* | 1 | -1 | -3 | 4 | -6 | 42*
COCC1CCCCN1C(=O)c1cccc(OC2CCN(C(=O)C3CC3)CC2)c1 (stereo unspecified) | -14 | -11 | 4 | -5 | -3 | -3 | · | · | · | ·
O=[N+]([O-])c1cc(CN2CCN(c3cccc(C(F)(F)F)c3)CC2)c2cccnc2c1O | 86 | 22 | -30 | 35* | 17 | -4 | -3 | 2 | -7 | 15*
O=C(O)c1ccccc1Nc1ccc([N+](=O)[O-])c2nonc12 | -7 | -13 | 6 | 22* | 5 | -6 | -5 | 51* | -14 | 27*
Cc1ccc(OCCNC(=O)c2ccccc2F)cc1 | -2 | -18 | -7 | -3 | 16 | -5 | · | · | · | ·
Cc1nc2ncccn2c1-c1csc(Nc2ccc(O)cc2)n1 | 6 | · | 29 | 17* | -3 | -2 | -4 | 16 | -11 | 28*
Cc1ccc(NC(=O)CSc2ccc(-c3ccccn3)nn2)c(C)c1 | -6 | 6 | 13 | -1 | -89 | -4 | · | · | · | ·
Cc1c(OCC(=O)NCCCn2ccnc2)ccc2c3c(c(=O)oc12)CCC3 | 7 | -4 | 10 | 48* | -4 | -1 | -3 | -8 | -13 | 58*
COc1ccccc1C(=O)Nc1nnc(SCC(=O)NCC2CCCO2)s1 (stereo unspecified) | 15 | 6 | 13 | 15* | 5 | 0 | -3 | 33* | -6 | 21*
O=C1C([N+](=O)[O-])=C(O)c2cccc3cccc1c23 | -31 | · | 7 | 3 | 24 | 0 | · | · | · | ·
O=[N+]([O-])c1cc(-c2ccc(/C=N/n3cnnc3)o2)ccc1Cl | 6 | 4 | 36 | 44* | 2 | 0 | -3 | 5 | -5 | 58*
CCOC(=O)C1=C(C)NC(=S)NC1c1ccc(OCC(=O)N2CCCCC2)cc1 (stereo unspecified) | 2 | -12 | 12 | -1 | -1 | -1 | · | · | · | ·
O=[N+]([O-])c1ccccc1/C=N/n1c(C(F)(F)F)n[nH]c1=S | 8 | -2 | 16 | 14* | 6 | -3 | -4 | 55* | -8 | 36*
SMILES | SUMO HTRF inh | core dimer inh | PHOSPHO1 block | VIM-2 inh | NS3 helicase inh | IMP-1 inh-1 | IMP-1 inh-2 | VIM-2 FRET inh | TEM-1 inh | VIM-2 inh conf
Cc1c(C)c2cc(Cl)c(OCC(=O)NC3CC(C)(C)NC(C)(C)C3)cc2oc1=O | · | -7 | 41 | 16* | -6 | -1 | -3 | 3 | -5 | 22*
Cc1ccc(NC(=O)c2ccc(C(=O)c3ccccc3)cc2)nc1 | · | 2 | · | · | · | · | · | · | · | ·
COC(=O)c1cc2cc(Cl)ccc2nc1SC | 11 | 6 | 24 | -2 | 0 | -2 | · | · | · | ·
CCCn1c(C(C)C)n[nH]c1=S | -4 | 0 | 32 | 26* | -4 | -3 | -4 | 54* | -7 | 35*
CCCCn1c(N)c(N(CC(C)C)C(=O)CCCc2nc3ccccc3s2)c(=O)[nH]c1=O | · | -1 | · | · | · | · | · | · | · | ·
CCC(C)C(=O)Nn1c(C2CC2)nc2cc(OC)c(OC)cc2c1=O (stereo unspecified) | 9 | -1 | 2 | -5 | 1 | -3 | · | · | · | ·
CCn1c2ccccc2c2nnc(SCC(=O)OCN3C(=O)c4ccccc4C3=O)nc21 | 21 | -18 | 0 | -1 | 3 | -5 | · | · | · | ·
COc1ccc(NC(=O)c2cc(-c3cc(OC)c(OC)c(OC)c3)nc3ccccc23)cc1OC | -6 | 2 | 31 | 1 | -26 | 2 | · | · | · | ·
O=C(CN1CCCCCC1)Nc1cc(C(F)(F)F)ccc1Cl | -6 | 0 | 11 | 0 | 4 | -2 | · | · | · | ·

Bioassay records as filed in PubChem BioAssay.
